Source: PubChem BioAssay (several laboratories)
SDO1 yeast rescue: sdo1-depleted yeast growth rescue | z-score at 10 µM | 140,000 compounds, 0.21% hits | S. cerevisiae sdo1-depleted JHY4D growth rescue, OD600 30 h; active compounds read high; pdr5 snq2 efflux-pump mutant strain;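 active = z-score above 3 at both the 24 hr and the 30 hr optical density reads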;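 also: z-score against mean and SD of all compound wells on the same plate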
Yeast lifespan up: yeast lifespan extension; AID 775; 130,000 compounds, 0.68% hits; inhibition of the nicotinamide effect, % at 10 µM; S. cerevisiae growth with nicotinamide, OD615; deaD strain in restrictive glucose medium;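 active = inhibition above a set limit, placed 3 SD over the median of all compounds, cut at about 26% in these data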;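 also: 0% = nicotinamide-treated wells and 100% = cells grown without nicotinamide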
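Buffer or medium: CSMM-D glucose medium, restrictive; test system: modified budding yeast, DeaD strain; compound: single dose 10 µM compound, 0.25% DMSO; schedule: culture preincubation 4 h, compound exposure 48 h, both 30 °C; detection: optical density (absorbance) at 615 nm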
RAM network inh: inhibitors of the yeast RAM network; 190,000 compounds, 1.8% hits; S. cerevisiae dse1pr::URA3 reporter, 5-FOA growth OD615, 2 d; analog-sensitive cbk1-as2 kinase mutant strain; inhibition, % at 50 µM;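 active = inhibition above a set limit, 3 SD over mean compound inhibition, cut at about 8.4% in these data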;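 also: 0% = DMSO-only wells with no growth and 100% = 10 µM 1-NA-PP1 full growth; inhibition rescues growth on 5-FOA so higher OD means more RAM inhibition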
BB579 growth dn: chemicals that inhibit yeast BB579 growth in restrictive medium (lifespan-shortening candidates). AID 804. S. cerevisiae BB579 growth, OD615, 48 h. inhibition, % at 10 µM. 140,000 compounds, 0.51% hits;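 active = inhibition above a set limit, 3 SD over the mean compound inhibition, cut at about 44% in these data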
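System: DeaD yeast strain BB579; buffer or medium: CSMM-D dextrose restrictive medium; technique: OD at 615 nm; schedule: 4 h cell preincubation, 48 h compound exposure, 30 °C humidified; doses: single 10 µM dose; controls: amphotericin B 10 µg/mL, positive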
RAM efflux-def: restores 5-FOA growth of efflux-deficient yeast | S. cerevisiae efflux-deficient reporter strain, 5-FOA growth OD615, 2 days | shares compounds with RAM network inh | 1,200 tested, under 10 active | max inhibition, %; call rule not given here;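 also: plate controls were vehicle for no effect and reference inhibitor for full effect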
Starred values were filed as active, the others as inactive; · = no result given; [ ] = dose if it differs, or a comment. This is a sample that favours compounds with a hit; in the whole collection about 2.7% have one here.

SMILES	SDO1 yeast rescue	Yeast lifespan up	RAM network inh	BB579 growth dn	RAM efflux-def
COc1ccc(CCNC(=O)Cc2cc(OC)c(OC)cc2Br)cc1OC	·	·	2	·	·
Cc1cc(O)c(C=Nc2cccc(Cl)c2)c(=O)o1	1.4	-11	-1	-12	·
Oc1ccc2oc3c(c2c1/C=N/n1cnnc1)CCCC3	-0.86	-3	0	-43	·
O=C(COc1cccc(F)c1)N1c2ccccc2Sc2ccccc21	-1	6	15*	-73	4
CCCN1C(=O)/C(=C/c2ccc(C)s2)SC1=Nc1ccc(OC)cc1	0.02	3	21*	-25	2
COc1cccc(CN2CCNC(=O)C2CC(=O)NCCn2ccc3ccccc32)c1OC (stereo not given)	·	·	4	·	·
Cc1nnsc1Sc1ccccc1	·	·	1	·	·
CCOC(=O)c1c(NC(=O)CSc2nc3ccccc3o2)sc(C)c1C	-0.68	-3	7	-55	·
CCN(CC)c1ccc(/C=N/NC(=O)c2cccc(N3CCCC3=O)c2)cc1	·	·	1	·	·
CSc1ncc(CO)n1Cc1ccccc1	·	·	1	·	·
CCCCOC(=O)c1ccc(NC(=O)/C=C/c2cccs2)cc1	-0.46	1	15*	-19	6
CN(Cc1ccccc1)C(=O)c1[nH]cnc1C(=O)N[C@@H](Cc1ccccc1)C(=O)OCc1ccccc1	·	·	12*	·	3
CCN(CC)S(=O)(=O)c1cccc(-c2nnc(SCc3nc4ccccc4s3)o2)c1	-1.4	-7	15*	-74	3
O=C(NCc1ccc(F)cc1)c1ccc(S(=O)(=O)Nc2cccc(C(F)(F)F)c2)cc1	0.72	4	13*	-22	2
O=C(CSc1nnc(-c2cccc(S(=O)(=O)N3CCCCC3)c2)o1)NCCC1=CCCCC1	0.39	-7	12*	-55	4
O=C(COC(=O)c1ccc2c(=O)n3c(nc2c1)CCC3)Nc1ccc(OC(F)F)cc1	·	·	13*	·	2
COc1ccc(Cc2nnc(NS(=O)(=O)c3ccc(Cl)cc3)s2)cc1OC	·	·	5	·	·
CCCCOc1nc2ccccc2nc1C(C#N)C(=O)NC1CCCCC1 (stereo not given)	-1.4	-6	12*	-36	9
Cc1ccc(C(=O)CC(=O)c2ccc(C(C)(C)C)cc2)cc1	·	·	20*	·	8
CCOC(=O)c1cccc(NC(=O)COc2ccc([N+](=O)[O-])cc2)c1	-0.37	-38	-1	-17	·
O=S(=O)(Nc1ccc2cn[nH]c2c1)c1ccc(Cl)s1	·	·	1	·	·
O=C1N=C(N2CCCC2C(=O)O)S/C1=C\c1ccco1 (stereo not given)	·	·	1	·	·
O=S(=O)(c1ccccc1F)N1CCN(CC(O)c2ccccc2)CC1 (stereo not given)	·	·	5	·	·
COc1ccc(C(=O)CSc2nc(C(C)(C)C)nc3ccccc23)cc1	·	·	13*	·	2
O=C(NCCO)/C(=C\c1ccc([N+](=O)[O-])o1)NC(=O)c1ccccc1	·	·	0	·	·
SMILES	SDO1 yeast rescue	Yeast lifespan up	RAM network inh	BB579 growth dn	RAM efflux-def
O=C(c1nc2ccccn2c1CN1CCCC(c2nc3ccccc3o2)C1)N1CCCC1 (stereo not given)	·	·	0	·	·
CCOc1ccc(-c2[nH]ncc2Oc2ccccc2OC)c(O)c1	-2	-12	1	-16	·
CC(=O)c1ccc(N(C(=O)CS(=O)CC(=O)Nc2ccc(F)cc2)C(C(=O)NC2CCCCC2)c2cccs2)cc1 (stereo not given)	-0.6	17	18*	-35	2
CCCOc1ccc(/C=C2\SC(=S)N(CC3CCCO3)C2=O)cc1 (stereo not given)	0.81	4	17*	-16	7
O=C(COC(=O)CCCNC(=O)c1ccc(Cl)cc1)Nc1cc(Cl)c(Cl)cc1Cl	-1.7	4	42*	-29	2
Cc1ccccc1N1C(=O)CC1(C#N)c1ccc(OCc2ccccc2)cc1 (stereo not given)	-0.6	4	11*	-25	4
O=C(CCC1CCCN(C(=O)C2(c3ccccc3)CC2)C1)N1CCN(c2ccccn2)CC1 (stereo not given)	·	·	1	·	·
COc1ccc(CNC(=O)CCS(=O)(=O)Cc2cccc(Cl)c2)c(OC)c1	·	·	2	·	·
C=CCNC(=O)/C(C#N)=C/c1ccc(OS(=O)(=O)c2ccc(C)cc2)c(OC)c1	-1.6	24	15*	-26	2
COc1ccc(NC(=O)c2oc3ccccc3c2NC(=O)c2ccco2)c(OC)c1	-1.2	-16	2	-30	·
COc1cc(NC(=O)CCCl)cc(-n2cnnn2)c1	·	·	5	·	·
N#C/C(=C\C1=C(N2CCOCC2)C(=C/c2cccc([N+](=O)[O-])c2)/CC1)C(=O)Nc1ccccc1F	0.72	6	11*	-56	3
O=c1c(/C=N/O)coc2ccc3ccccc3c12	-0.56	-12	23*	10	1
COC(=O)c1ccccc1NC(=O)c1ccc(COc2ccc3c(c2)CCC3)cc1	-2.4	-10	14*	-81	5
Cc1ccc(C2=Nc3cccnc3C(c3ccccc3)=NN2)cc1	·	·	1	·	·
O=C(CCC(=O)OCCCC(F)(F)C(F)(F)F)Nc1ccc(Cl)cc1Cl	-0.21	-3	29*	-58	3
CCN(CC)S(=O)(=O)c1cccc(-c2nnc(SCCCC(=O)c3ccccc3)o2)c1	-1.9	3	12*	-30	3
COc1ccc(C2CC(=O)c3cnn(-c4nc(C)cc(C)n4)c3C2)cc1 (stereo not given)	·	·	6	·	·
CCOC(=O)c1c(C)[nH]c(C)c1C(=O)COC(=O)/C=C/c1ccc(Cl)cc1	-1	-3	12*	-27	1
Cc1ccc(C(=O)O/N=C(\N)c2cccc([N+](=O)[O-])c2)cc1	-1.7	-22	4	10	·
CCSC1=N/C(=C\c2ccc3c(c2)OCO3)C(=O)S1	-0.74	-5	15*	-30	6
CCOC(=O)c1ccc(NC(=O)C(=O)NCc2ccco2)cc1	·	·	3	·	·
Cc1cc(C)n(C(=O)Cn2nc([N+](=O)[O-])c(Br)c2C)n1	·	·	3	·	·
CCOC(=O)c1cccc(NC(=O)CSc2nnc(COc3ccccc3)n2CC)c1	-1.5	-6	14*	-33	3
COc1ccccc1-n1c(COc2ccccc2-c2ccccc2)nnc1SCC(=O)c1c(N)n(C)c(=O)n(C)c1=O	0.8	0	14*	-50	8
Cn1c(N2CCOCC2)c(/C=N/OC(=O)c2cccnc2Cl)c2ccccc21	·	·	0	·	·
